# Data published in ChEMBL document CHEMBL3734658, “Ring-truncated deguelin derivatives as potent Hypoxia Inducible Factor-1α (HIF-1α) inhibitors” (Eur J Med Chem, 2015).
# The source made the active and inactive calls. No cut-off for these calls is given here.
# Tests used:
# [1] = target: Hypoxia-inducible factor 1-alpha (Homo sapiens) (UniProt Q16665); assay: Inhibition of HIF-1alpha in human H1299 cells at 100 nM after 72 hrs subsequently incubated for 12 hrs under hypoxic conditions by Western blot assay relative to control; assay type: cell-based; details: values are per cent of control
# Sequence of Hypoxia-inducible factor 1-alpha (Homo sapiens) (Q16665 whole entry, looked up): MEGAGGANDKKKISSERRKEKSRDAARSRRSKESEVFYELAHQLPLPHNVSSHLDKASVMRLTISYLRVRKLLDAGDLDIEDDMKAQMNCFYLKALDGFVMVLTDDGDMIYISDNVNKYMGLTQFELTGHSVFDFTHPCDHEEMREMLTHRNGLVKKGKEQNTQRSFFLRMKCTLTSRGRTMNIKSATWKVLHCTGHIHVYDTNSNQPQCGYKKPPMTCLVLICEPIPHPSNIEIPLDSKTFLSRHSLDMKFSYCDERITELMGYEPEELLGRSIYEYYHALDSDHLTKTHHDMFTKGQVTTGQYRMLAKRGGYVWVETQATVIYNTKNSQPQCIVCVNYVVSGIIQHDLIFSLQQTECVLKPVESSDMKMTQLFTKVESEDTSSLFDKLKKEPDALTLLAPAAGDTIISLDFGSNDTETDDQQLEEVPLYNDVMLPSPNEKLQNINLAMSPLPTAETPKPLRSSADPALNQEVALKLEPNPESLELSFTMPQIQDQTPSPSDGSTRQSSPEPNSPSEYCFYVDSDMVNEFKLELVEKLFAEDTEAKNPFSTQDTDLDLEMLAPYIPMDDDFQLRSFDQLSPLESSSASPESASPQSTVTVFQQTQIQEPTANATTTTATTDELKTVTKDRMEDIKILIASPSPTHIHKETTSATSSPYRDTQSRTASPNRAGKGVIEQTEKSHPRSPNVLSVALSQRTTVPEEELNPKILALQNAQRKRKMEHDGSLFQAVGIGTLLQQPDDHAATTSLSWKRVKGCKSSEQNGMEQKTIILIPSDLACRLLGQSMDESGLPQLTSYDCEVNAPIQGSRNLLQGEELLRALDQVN
# Method in brief: (§1)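 H1299 non-small-cell lung carcinoma cells were left untreated or exposed to compound at 100 nM (or 10 nM for a follow-up subset) for 72 h. They were then held under hypoxia for 12 h, and HIF-1α protein was assessed by western blot.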
# [2] = target: Hypoxia-inducible factor 1-alpha (Homo sapiens) (UniProt Q16665); assay: Inhibition of HIF-1alpha in human H1299 cells at 10 nM after 72 hrs subsequently incubated for 12 hrs under hypoxic conditions by Western blot assay relative to control; assay type: cell-based; details: values are per cent of control; method in brief: as §1
# [3] = Antitumor activity against human H1299 cells assessed as reduction in cell viability at 20 uM by MTT assay; assay type: functional; details: NCI-H1299
# [4] = tested on: NCI-H1299; assay: Antitumor activity against human H1299 cells assessed as reduction in cell viability by MTT assay; assay type: functional, cell-based
# [5] = Cytotoxicity against mouse HT22 cells assessed as cell viability at 0.1 to 10 uM; assay type: cell-based; details: ht-22, 10 µM
# [6] = species: Homo sapiens; assay: Antiangiogenic activity in human RMVEC assessed as inhibition of VEGF-induced cell migration under hypoxic condition at 100 nM by transwell chamber system; assay type: functional
# [7] = target: Hypoxia-inducible factor 1-alpha (Homo sapiens) (UniProt Q16665); assay: Inhibition of HIF-1alpha in human H1299 cells after 72 hrs subsequently incubated for 12 hrs under hypoxic conditions by Western blot assay relative to control; assay type: cell-based; method in brief: as §1
# [8] = species: Homo sapiens; assay: Antiangiogenic activity in human RMVEC assessed as inhibition of VEGF-induced cell proliferation under hypoxic condition at 100 nM by [3H]thymidine incorporation assay; assay type: functional
SMILES,"response, % of control [1] [%]",also measured
CO/N=C(/Cc1ccc(OC)c(OC)n1)c1ccc2c(c1OC)C=CC(C)(C)O2,64.8,"response, % of control [2]: 74%"
COc1ccc(C(C)C(OC(=O)C2CC2)c2ccc3c(c2OC)C=CC(C)(C)O3)c(F)c1OC (stereo not given),35,"inhibition at 20 µM [3]: 50%; response, % of control [2]: 81.6%; Activity [4]: Dose-dependent effect"
COc1ccc(C(C)(C)C(O)c2ccc3c(c2OC)C=CC(C)(C)O3)nc1OC (stereo not given),69.2,–
COc1ccc(CC(O)c2ccc3c(c2OC)C=CC(C)(C)O3)nc1OC (stereo not given),75.2,–
COc1ccc(C(C)(C)C(=O)c2ccc3c(c2OC)C=CC(C)(C)O3)c(F)c1OC,74.9,–
COc1ccc(C(C)(C)C(=O)c2ccc3c(c2OC)C=CC(C)(C)O3)nc1OC,99.9,–
COc1ccc([C@H](O)[C@@H](O)c2ccc3c(c2OC)C=CC(C)(C)O3)nc1OC (relative stereo),68.9,–
CCC(=O)OC(c1ccc2c(c1OC)C=CC(C)(C)O2)C(C)c1ccc(OC)c(OC)c1F (stereo not given),63.7,–
COc1ccc(C/C(=N\O)c2ccc3c(c2OC)C=CC(C)(C)O3)nc1OC,78.5,–
COc1ccc(CC(OC(=O)C2CC2)c2ccc3c(c2OC)C=CC(C)(C)O3)c(F)c1OC (stereo not given),70.3,–
CCC(c1ccc(OC)c(OC)c1F)C(OC(=O)C1CC1)c1ccc2c(c1OC)C=CC(C)(C)O2 (stereo not given),87.9,–
COc1ccc(C(C)C(OC(C)=O)c2ccc3c(c2OC)C=CC(C)(C)O3)nc1OC (stereo not given),96.7,–
COc1ccc(CC(OC(N)=O)c2ccc3c(c2OC)C=CC(C)(C)O3)nc1OC (stereo not given),75,–
COc1ccc(CC(OC(N)=O)c2ccc3c(c2OC)C=CC(C)(C)O3)c(F)c1OC (stereo not given),88.9,–
COc1ccc(CC(O)c2ccc3c(c2OC)C=CC(C)(C)O3)c(F)c1OC (stereo not given),74.3,–
COc1ccc(C(C)C(OC(=O)C2CCC2)c2ccc3c(c2OC)C=CC(C)(C)O3)c(F)c1OC (stereo not given),69.5,–
COc1ccc([C@H](C)[C@@H](OC(C)=O)c2ccc3c(c2OC)C=CC(C)(C)O3)c(F)c1OC (relative stereo),52.2,"Activity [5]: Non-toxic; Activity [6]: Active; inhibition [7]: Dose-dependent effect; Activity [8]: Active; inhibition at 20 µM [3]: 50%; response, % of control [2]: 63.2%; Activity [4]: Dose-dependent effect"
COc1ccc(C(C)(C)C(OC(=O)C2CC2)c2ccc3c(c2OC)C=CC(C)(C)O3)c(F)c1OC (stereo not given),111,–
COc1ccc(CC(OC(C)=O)c2ccc3c(c2OC)C=CC(C)(C)O3)nc1OC (stereo not given),114,–
COc1ccc(C(C)C(O)c2ccc3c(c2OC)C=CC(C)(C)O3)nc1OC (stereo not given),71.2,–
COc1ccc(C(C)C(O)c2ccc3c(c2OC)C=CC(C)(C)O3)c(F)c1OC (stereo not given),75,–
CNC(=O)OC(c1ccc2c(c1OC)C=CC(C)(C)O2)C(C)c1ccc(OC)c(OC)c1F (stereo not given),76.5,–

SMILES,"response, % of control [1] [%]",also measured
COc1ccc(C(C)C(OC(=O)N(C)C)c2ccc3c(c2OC)C=CC(C)(C)O3)c(F)c1OC (stereo not given),64.1,"response, % of control [2]: 93.6%"
CCC(=O)OC(Cc1ccc(OC)c(OC)c1F)c1ccc2c(c1OC)C=CC(C)(C)O2 (stereo not given),77.3,–
COc1ccc(C(C)(C)C(O)c2ccc3c(c2OC)C=CC(C)(C)O3)c(F)c1OC (stereo not given),68,–
COc1ccc(/C=C/c2ccc3c(c2OC)C=CC(C)(C)O3)c(F)c1OC,134,–
COc1ccc(CC(=O)c2ccc3c(c2OC)C=CC(C)(C)O3)c(F)c1OC,67.8,–
COc1ccc(C(C)C(=O)c2ccc3c(c2OC)C=CC(C)(C)O3)c(F)c1OC (stereo not given),78.6,–
COc1ccc(/C=C/c2ccc3c(c2OC)C=CC(C)(C)O3)nc1OC,133,–
COc1ccc(C(C)(C)C(OC(C)=O)c2ccc3c(c2OC)C=CC(C)(C)O3)nc1OC (stereo not given),113,–
COc1ccc([C@H](C)C(=O)c2ccc3c(c2OC)C=CC(C)(C)O3)cc1OC,82.1,–
COc1ccc(C(C)(C)C(OC(C)=O)c2ccc3c(c2OC)C=CC(C)(C)O3)c(F)c1OC (stereo not given),83.4,–
COc1ccc(C(C)(C)C(OC(N)=O)c2ccc3c(c2OC)C=CC(C)(C)O3)nc1OC (stereo not given),108,–
COc1ccc(CC(=O)c2ccc3c(c2OC)C=CC(C)(C)O3)cc1OC,85.3,–
COc1ccc(C/C(=N/O)c2ccc3c(c2OC)C=CC(C)(C)O3)nc1OC,79.2,–
COc1cc2c(cc1OC)[C@@H]1C(=O)c3ccc4c(c3O[C@@H]1CO2)C=CC(C)(C)O4 [DEGUELIN],64,"Activity [5]: Toxic; response, % of control [2]: 94%"
COc1ccc([C@H](C)C(=O)c2ccc3c(c2OC)C=CC(C)(C)O3)nc1OC,44.2,"response, % of control [2]: 88.4%"
CCC(=O)OC(c1ccc2c(c1OC)C=CC(C)(C)O2)C(C)(C)c1ccc(OC)c(OC)c1F (stereo not given),88.2,–
COc1ccc(C(C)C(OC(N)=O)c2ccc3c(c2OC)C=CC(C)(C)O3)c(F)c1OC (stereo not given),48.8,"response, % of control [2]: 80.9%"
COc1ccc(CC(=O)c2ccc3c(c2OC)C=CC(C)(C)O3)nc1OC,77.6,–
COc1ccc(C(C)C(=O)c2ccc3c(c2OC)C=CC(C)(C)O3)nc1OC (stereo not given),89.3,–
COc1ccc([C@H](C)[C@H](OC(C)=O)c2ccc3c(c2OC)C=CC(C)(C)O3)c(F)c1OC (relative stereo),79.4,–
COc1ccc(CC(OC(C)=O)c2ccc3c(c2OC)C=CC(C)(C)O3)c(F)c1OC (stereo not given),69.3,–
COc1ccc([C@H](O)[C@@H](O)c2ccc3c(c2OC)C=CC(C)(C)O3)c(F)c1OC (relative stereo),68.1,–
